Compound activity: PubChem BioAssay, Johns Hopkins Ion Channel Center
TRPC4 agonist: TRPC4 (mouse) channel activation. Q9QUQ5. HEK293 TRPC4beta/mu-opioid, Fluo4 calcium fluorescence; active compounds read high. B-score at 10 µM. 0.49% of 310,000 active. AID 2237;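 active = B-score above 5 SD of library B-scores, and initial fluorescence ratio not above library mean plus 5 SD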;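 also: positive B-score marks a calcium rise read as TRPC4 activation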
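Technique: kinetic Fluo4 calcium fluorescence; Test system: TRPC4beta and mu-opioid receptor HEK293 stable cells; Measure: B-scored integrated calcium fluorescence ratio; Benchmarks: low control buffer alone, high control maximal DAMGO; Schedule: 45 min room-temperature Fluo4 loading, 110 s read.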
TRPC6 inh: blocks the mouse TRPC6 cation channel. Q61143. B-score at 10 µM. 1.1% of 310,000 active. AID 2553. HEK293-TRPC6, membrane potential dye, ACh-evoked depolarization; active compounds read low;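 active = B-score under library mean minus 3 SD, initial fluorescence not abnormally high, positive integrated signal ratio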;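 also: B-score derived from integrated fluorescence ratio over the kinetic read; more negative B-score means stronger inhibition of depolarization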
TRPC4 inh: blocks the mouse TRPC4 cation channel | Q9QUQ5 | HEK293 TRPC4beta/mu-opioid, DAMGO-evoked Fluo4 calcium flux; active compounds read low | B-score at 10 µM | 0.39% of 300,000 active | AID 2247;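 active = B-score over 3 SD under the library average, no early fluorescence shift, positive overall ratio signal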
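Signal: kinetic Fluo4 fluorescence imaging of calcium influx. Material: stable TRPC4beta/mu-opioid receptor HEK293 cells. Probe or stimulus: DAMGO in two steps, submaximal then maximal.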
TRPC6 activator: activators of mouse TRPC6 channel | HEK293-TRPC6 membrane potential dye fluorescence; active compounds read high | B-score at 10 µM | Q61143 | 0.13% of 310,000 active;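 active = B-score of the integrated fluorescence ratio above library mean plus 3 SD, and starting fluorescence ratio within library mean plus 5 SD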;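 also: higher score means more depolarization so channel activation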
Kir21 inh: blocks the mouse Kir2.1 inward-rectifier potassium channel | B-score at 10 µM | 0.85% of 310,000 active | P35561 | HEK293-Kir2.1, FluxOR thallium flux fluorescence; active compounds read low;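 active = fluorescence ratio B-score at or below minus 3 SD of library scores, with starting-brightness B-score within 2 SD, cut at about -4.2 in these data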;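 also: channel flux triggered by added potassium and thallium sulfate stimulus; B-score of peak minus minimum fluorescence over baseline after thallium stimulus; more negative B-score means stronger Kir2.1 block with less thallium influx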
TRPC4 PAM: allosterically enhances the mouse TRPC4 cation channel; HEK293 TRPC4beta/mu-opioid, DAMGO EC20, Fluo-4 Ca2+ flux; active compounds read high; B-score at 10 µM; 0.42% of 310,000 active; AID 2227;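 active = B-score of calcium response area above 5 SD of library B-scores, with initial fluorescence ratio within 5 SD of library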;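 also: B-score of integrated fluorescence ratio over time as area under calcium response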
Numbers without * were called inactive. This is a sample that favours compounds with a hit; in the whole collection about 2.9% have one here.

What do the screens show for `O=S(=O)(NCCc1cccs1)c1ccc(Br)cc1`?
TRPC4 agonist: inactive; TRPC6 inh: inactive; TRPC4 inh: inactive; TRPC6 activator: inactive; Kir21 inh: -5.3*; TRPC4 PAM: inactive

Results for COc1ccc(C(CNC(=O)c2ccccc2SC)N(C)C)cc1 (stereo not given) ?
TRPC4 agonist: 88*; TRPC6 inh: inactive; TRPC4 inh: inactive; TRPC6 activator: inactive; Kir21 inh: 1.7; TRPC4 PAM: inactive

Results for COCCCN1C(=O)c2[nH]nc(-c3cc(C)cc(C)c3O)c2C1c1ccc(O)c(OC)c1 (stereo not given) ?
TRPC4 agonist: inactive; TRPC6 inh: inactive; TRPC4 inh: inactive; TRPC6 activator: inactive; Kir21 inh: -0.29; TRPC4 PAM: inactive

How did Clc1ccc(-n2cc(-c3ccc(Br)cc3)[n+]3c2CCCCC3)cc1 do in these assays?
TRPC4 agonist: inactive; TRPC6 inh: inactive; TRPC4 inh: -6*; TRPC6 activator: inactive; Kir21 inh: -0.1; TRPC4 PAM: inactive

What do the screens show for `Cc1ccc(-c2nn(-c3ccccc3)cc2CSC(=N)N)cc1`?
TRPC4 agonist: 68*; TRPC6 inh: inactive; TRPC4 inh: inactive; TRPC6 activator: inactive; Kir21 inh: -5.8*; TRPC4 PAM: inactive

How did N#CC(c1ccccc1)C1CCN(Cc2ccccc2)CC1 (stereo not given) do in these assays?
TRPC4 agonist: inactive; TRPC6 inh: inactive; TRPC4 inh: inactive; TRPC6 activator: inactive; Kir21 inh: -5.2*; TRPC4 PAM: inactive

Results for O=c1c(Cc2ccccc2)c(O)ccn1CCc1cnc[nH]1 ?
TRPC4 agonist: 129*; TRPC6 inh: inactive; TRPC4 inh: inactive; TRPC6 activator: inactive; Kir21 inh: 1.7; TRPC4 PAM: inactive

Results for COc1ccc(C(C(=O)NC2CCCC2)N(C(=O)c2snc(C(N)=O)c2N)c2ccccc2OC)cc1OC (stereo not given) ?
TRPC4 agonist: inactive; TRPC6 inh: inactive; TRPC4 inh: inactive; TRPC6 activator: inactive; Kir21 inh: 0.21; TRPC4 PAM: inactive

What do the screens show for `CCS(=O)(=O)c1nc(S(=O)(=O)c2ccc(C)cc2)c(N2CCC(C)CC2)s1`?
TRPC4 agonist: inactive; TRPC6 inh: inactive; TRPC4 inh: inactive; TRPC6 activator: inactive; Kir21 inh: 0.86; TRPC4 PAM: inactive

Results for CC1(C(=O)N/N=C/c2ccccc2)CC1(Cl)Cl (stereo not given) ?
TRPC4 agonist: inactive; TRPC6 inh: inactive; TRPC4 inh: inactive; TRPC6 activator: inactive; Kir21 inh: 0.51; TRPC4 PAM: inactive

Results for Cc1ccccc1CN1N=C(/C=C/c2ccccc2)CCC1=O ?
TRPC4 agonist: inactive; TRPC6 inh: inactive; TRPC4 inh: inactive; TRPC6 activator: inactive; Kir21 inh: 0.01; TRPC4 PAM: 14*

How did O=C(Cc1ccccc1)N/N=C/c1ccc2cccc(O)c2n1 do in these assays?
TRPC4 agonist: inactive; TRPC6 inh: inactive; TRPC4 inh: inactive; TRPC6 activator: inactive; Kir21 inh: 0.02; TRPC4 PAM: inactive

What do the screens show for `CN1CCN(c2nc(-c3cccnc3)nc3scc(-c4ccccc4)c23)CC1`?
TRPC4 agonist: 64*; TRPC6 inh: inactive; TRPC4 inh: -7*; TRPC6 activator: inactive; Kir21 inh: -1.8; TRPC4 PAM: inactive

How did CCOC(=O)C1=C(C)N=c2s/c(=C/c3cccc([N+](=O)[O-])c3O)c(=O)n2C1c1ccc(OC)cc1OC (stereo not given) do in these assays?
TRPC4 agonist: inactive; TRPC6 inh: -5.2*; TRPC4 inh: inactive; TRPC6 activator: inactive; Kir21 inh: 0.45; TRPC4 PAM: inactive

Results for Cc1ccc(CNc2ccc3c(c2)ncn3C)cc1 ?
TRPC4 agonist: inactive; TRPC6 inh: inactive; TRPC4 inh: inactive; TRPC6 activator: inactive; Kir21 inh: 0.81; TRPC4 PAM: inactive

What do the screens show for `Cn1cccc1C(=O)NCC(c1ccco1)N1CCCCC1` (stereo not given)?
TRPC4 agonist: inactive; TRPC6 inh: inactive; TRPC4 inh: inactive; TRPC6 activator: inactive; Kir21 inh: -0.48; TRPC4 PAM: inactive

Results for CC1(C)CC2CC(C)(CN2C(=O)COC(=O)c2n[nH]c(=O)c3ccccc23)C1 (stereo not given) ?
TRPC4 agonist: inactive; TRPC6 inh: inactive; TRPC4 inh: inactive; TRPC6 activator: inactive; Kir21 inh: -0.49; TRPC4 PAM: 11*

What do the screens show for `CCCCCCCCn1ccc(=N)cc1`?
TRPC4 agonist: inactive; TRPC6 inh: inactive; TRPC4 inh: inactive; TRPC6 activator: inactive; Kir21 inh: -0.52; TRPC4 PAM: inactive

What do the screens show for `COc1ccc(C(=O)NNC(=S)NC(=O)c2ccc(Cl)cc2)cc1`?
TRPC4 agonist: 163*; TRPC6 inh: inactive; TRPC4 inh: inactive; TRPC6 activator: inactive; Kir21 inh: 1.4; TRPC4 PAM: inactive

How did Cc1cccn2c(=O)c(/C=C(\C#N)C(N)=O)c(N3CCN(c4ccccc4)CC3)nc12 do in these assays?
TRPC4 agonist: inactive; TRPC6 inh: inactive; TRPC4 inh: inactive; TRPC6 activator: inactive; Kir21 inh: -0.22; TRPC4 PAM: 12*

How did O=C(C[n+]1cccc2ccccc21)c1ccccc1 do in these assays?
TRPC4 agonist: inactive; TRPC6 inh: inactive; TRPC4 inh: inactive; TRPC6 activator: inactive; Kir21 inh: 0.48; TRPC4 PAM: inactive

How did O=C(C1CCN(S(=O)(=O)c2cccnc2)CC1)N1CCN(c2ccc(Cl)cc2)CC1 do in these assays?
TRPC4 agonist: 63*; TRPC6 inh: inactive; TRPC4 inh: -6*; TRPC6 activator: inactive; Kir21 inh: -2.2; TRPC4 PAM: inactive

What do the screens show for `Cc1ccc(S(=O)(=O)N2CCC(=O)N(CCOCc3cccc(F)c3)CC2)cc1`?
TRPC4 agonist: inactive; TRPC6 inh: inactive; TRPC4 inh: inactive; TRPC6 activator: inactive; Kir21 inh: 1.1; TRPC4 PAM: inactive

What do the screens show for `C/C(=N/OCO/N=C(/C)c1ccc(F)cc1)c1ccc(F)cc1`?
TRPC4 agonist: inactive; TRPC6 inh: inactive; TRPC4 inh: inactive; TRPC6 activator: inactive; Kir21 inh: -0.52; TRPC4 PAM: inactive

What do the screens show for `c1cnc(N2CCN(c3cnccn3)CC2)nc1`?
TRPC4 agonist: inactive; TRPC6 inh: inactive; TRPC4 inh: inactive; TRPC6 activator: inactive; Kir21 inh: -1.5; TRPC4 PAM: 28*

What do the screens show for `CCc1nn2cc(C(=O)c3cc(Cl)ccc3O)cnc2c1-c1ccc(F)cc1`?
TRPC4 agonist: inactive; TRPC6 inh: inactive; TRPC4 inh: inactive; TRPC6 activator: inactive; Kir21 inh: -0.43; TRPC4 PAM: inactive
